The results in this text go back to ChEMBL document CHEMBL5096186, “Design, Synthesis, and Biological Evaluation of Novel Pyrimido[4,5-b]indole Derivatives Against Gram-Negative Multidrug-Resistant Pathogens” (J Med Chem, 2021).

In data set [1] the test system is Staphylococcus aureus. The experiment in a line: Antibacterial activity against methicillin-sensitive Staphylococcus aureus strains 15 1 to 4 assessed as reduction in bacterial growth incubated for 18 to 20 hrs by CLSI based microdilution method. The data set is classed as functional. Particulars: time 18-20 hrs. A digest of the protocol: (§1)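 Broth microdilution per CLSI. Compounds dissolved in DMSO (levofloxacin and meropenem in water) as 64 μg/mL stock, then serial twofold dilutions in broth giving 64 to 0.008 μg/mL. […] Clinical isolates tested as several strains per group; racemic GP-1 served as positive control; values given as MIC ranges.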
(In general: Broth dilution looks for growth in wells or tubes with falling amounts of substance.)

In data set [2] the test system is Staphylococcus epidermidis. The experiment in a line: Antibacterial activity against methicillin-sensitive Staphylococcus epidermidis strains 15 1 to 4 assessed as reduction in bacterial growth incubated for 18 to 20 hrs by CLSI based microdilution method. The data set is classed as functional. To be noted: time 18-20 hrs. The method, boiled down:
as §1

Data set [3] relates to Escherichia coli. The data set can be described thus: Antibacterial activity against ESBL-producing Escherichia coli ATCC 35218 strains 15 1 to 3 assessed as reduction in bacterial growth incubated for 18 to 20 hrs by CLSI based microdilution method. Format: functional. To be noted: time 18-20 hrs. A digest of the protocol: (§2)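 CLSI broth microdilution. Compounds in DMSO (levofloxacin and meropenem in water), serial twofold dilutions in broth, 64 to 0.008 μg/mL. […] Results reported as MIC ranges across strains.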

Data set [4] deals with Escherichia coli. The experiment in a line: Antibacterial activity against Escherichia coli ATCC 35218 strains 15 1 to 3 assessed as reduction in bacterial growth incubated for 18 to 20 hrs by CLSI based microdilution method. The data set is classed as functional. To be noted: time 18-20 hrs. A digest of the protocol:
as §2

Data set [5] has as its system Pseudomonas aeruginosa. The experiment in a line: Antibacterial activity against multidrug resistant Pseudomonas aeruginosa strains 15 1 to 3 assessed as reduction in bacterial growth incubated for 18 to 20 hrs by CLSI based microdilution method. Format: functional. To be noted: time 18-20 hrs. A digest of the protocol: as §1
Data set [6] concerns Escherichia coli. The experiment in a line: Antibacterial activity against ESBL-producing multidrug resistant Escherichia coli assessed as reduction in bacterial growth incubated for 18 to 20 hrs by CLSI based microdilution method. Particulars: time 18-20 hrs. The data set is classed as functional. A digest of the protocol:
as §1

The subject of data set [7] is Escherichia coli. The experiment in a line: Antibacterial activity against multidrug resistant wild type Escherichia coli ATCC BAA-2340 assessed as reduction in bacterial growth incubated for 18 to 20 hrs by CLSI based microdilution method. The data set is classed as functional. Particulars: time 18-20 hrs. The method, boiled down:
as §1

The test system of data set [8] is Escherichia coli. The data set can be described thus: Antibacterial activity against multidrug resistant wild type Escherichia coli NCTC 13353 assessed as reduction in bacterial growth incubated for 18 to 20 hrs by CLSI based microdilution method. Format: functional. To be noted: time 18-20 hrs. A digest of the protocol:
as §1

Data set [9] relates to Klebsiella pneumoniae. The data set can be described thus: Antibacterial activity against KPC2-producing multidrug resistant Klebsiella pneumoniae assessed as reduction in bacterial growth incubated for 18 to 20 hrs by CLSI based microdilution method. Format: functional. Particulars: time 18-20 hrs. The method, boiled down: as §1
The test system of data set [10] is Klebsiella pneumoniae. The experiment in a line: Antibacterial activity agains wild type Klebsiella pneumoniae ATCC BAA-1705 assessed as reduction in bacterial growth incubated for 18 to 20 hrs by CLSI based microdilution method. The data set is classed as functional. To be noted: time 18-20 hrs. A digest of the protocol:
as §2

Data set [11] concerns Klebsiella pneumoniae. The experiment in a line: Antibacterial activity agains wild type Klebsiella pneumoniae ATCC BAA-2470 assessed as reduction in bacterial growth incubated for 18 to 20 hrs by CLSI based microdilution method. The data set is classed as functional. Particulars: time 18-20 hrs. The method, boiled down:
as §1

The subject of data set [12] is Acinetobacter baumannii. The data set can be described thus: Antibacterial activity agains OXA23-producing multidrug resistant Acinetobacter baumannii assessed as reduction in bacterial growth incubated for 18 to 20 hrs by CLSI based microdilution method. Format: functional. Particulars: time 18-20 hrs. A digest of the protocol:
as §1

Data set [13] concerns Acinetobacter baumannii. The experiment in a line: Antibacterial activity against wild type Acinetobacter baumannii NCTC 13304 assessed as reduction in bacterial growth incubated for 18 to 20 hrs by CLSI based microdilution method. The data set is classed as functional. Particulars: time 18-20 hrs. A digest of the protocol:
as §1

In data set [14] the test system is Pseudomonas aeruginosa. The experiment in a line: Antibacterial activity against IMP4-producing multidrug resistant Pseudomonas aeruginosa assessed as reduction in bacterial growth incubated for 18 to 20 hrs by CLSI based microdilution method. The data set is classed as functional. Particulars: time 18-20 hrs. A digest of the protocol:
as §1

In data set [15] the test system is Pseudomonas aeruginosa. The experiment in a line: Antibacterial activity against wild type Pseudomonas aeruginosa ATCC 27853 assessed as reduction in bacterial growth incubated for 18 to 20 hrs by CLSI based microdilution method. The data set is classed as functional. Particulars: time 18-20 hrs. The method, boiled down: as §2
The test system of data set [16] is Staphylococcus aureus. The experiment in a line: Antibacterial activity against methicillin-resistant Staphylococcus aureus strains 15 1 to 4 assessed as reduction in bacterial growth incubated for 18 to 20 hrs by CLSI based microdilution method. Format: functional. Particulars: time 18-20 hrs. The method, boiled down: as §1
For data set [17], the target named is hERG (KCNH2) potassium channel (Homo sapiens, UniProt Q12809). The experiment in a line: Inhibition of hERG potassium channel assessed as maximum inhibition rate at 40 uM at -80 mV holding potential incubated for 120 seconds by whole cell-automated voltage clamp analysis assay relative to control. Format: toxicity. Particulars: time 120 sec. A digest of the protocol: (§3)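 Automated whole-cell patch clamp, holding potential −80 mV. Voltage protocol applied every 20 s. Baseline set with external solution containing 0.1% DMSO and stabilised 3 min. Compound applied until steady state, at least 3 min, then washout. Maximum tested concentration 40 μM, or 3 μM for cisapride as positive control.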
Background: Block of hERG is tested as a sign of cardiac risk.

Data set [18] concerns the target Voltage-gated inwardly rectifying potassium channel KCNH2 (Homo sapiens, UniProt Q12809). The data set can be described thus: Inhibition of hERG potassium channel assessed as […] at -80 mV holding potential incubated for 120 seconds by whole cell-automated voltage clamp analysis assay. Format: toxicity. A digest of the protocol:
as §3

pIC50: −log10 of the molar value. Values after ≈ are worked out from the molar mass of the structure shown.

Chain of Voltage-gated inwardly rectifying potassium channel KCNH2 (Q12809 whole entry): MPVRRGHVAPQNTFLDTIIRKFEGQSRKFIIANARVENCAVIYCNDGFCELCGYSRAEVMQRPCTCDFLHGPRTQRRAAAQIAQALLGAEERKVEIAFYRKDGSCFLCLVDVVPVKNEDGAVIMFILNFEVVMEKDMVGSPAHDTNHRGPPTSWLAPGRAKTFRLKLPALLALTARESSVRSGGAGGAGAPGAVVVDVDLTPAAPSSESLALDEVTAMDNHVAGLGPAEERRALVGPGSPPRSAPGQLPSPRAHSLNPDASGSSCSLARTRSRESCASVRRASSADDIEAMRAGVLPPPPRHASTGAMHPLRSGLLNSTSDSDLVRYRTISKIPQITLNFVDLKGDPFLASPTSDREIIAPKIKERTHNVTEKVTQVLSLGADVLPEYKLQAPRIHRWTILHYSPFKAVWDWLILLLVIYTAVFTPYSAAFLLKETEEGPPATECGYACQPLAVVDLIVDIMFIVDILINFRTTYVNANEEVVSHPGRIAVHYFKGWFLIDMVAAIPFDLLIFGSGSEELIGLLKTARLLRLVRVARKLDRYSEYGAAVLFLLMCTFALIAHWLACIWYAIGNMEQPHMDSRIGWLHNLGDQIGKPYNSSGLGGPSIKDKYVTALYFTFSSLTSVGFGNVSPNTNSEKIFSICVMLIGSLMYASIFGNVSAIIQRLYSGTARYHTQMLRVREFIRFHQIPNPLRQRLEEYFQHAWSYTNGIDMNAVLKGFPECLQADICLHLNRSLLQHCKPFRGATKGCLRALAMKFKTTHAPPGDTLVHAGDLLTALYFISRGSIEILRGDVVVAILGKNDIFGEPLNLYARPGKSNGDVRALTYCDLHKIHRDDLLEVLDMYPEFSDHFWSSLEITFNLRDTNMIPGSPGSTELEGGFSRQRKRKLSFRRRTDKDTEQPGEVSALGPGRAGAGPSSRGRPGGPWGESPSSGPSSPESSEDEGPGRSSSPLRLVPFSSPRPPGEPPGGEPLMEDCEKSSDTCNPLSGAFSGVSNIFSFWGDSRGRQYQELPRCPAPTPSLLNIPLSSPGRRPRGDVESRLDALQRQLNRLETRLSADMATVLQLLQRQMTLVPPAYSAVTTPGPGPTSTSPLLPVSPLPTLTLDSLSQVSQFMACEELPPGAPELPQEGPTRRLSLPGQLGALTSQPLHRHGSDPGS
Chain of hERG (KCNH2) potassium channel (Q12809 whole entry): as above

Take `CNc1cc(F)cc2c1[nH]c1nc(Oc3cnc(C)nc3)nc(N3CC(=CC(C)O)C3)c12` (centres undefined): the MIC is below 0.008 µg/mL in [1]; below 0.008 µg/mL in data set [2]; 0.5 µg/mL (≈ 1.15 µM) in data set [3]; 0.125 µg/mL (≈ 0.287 µM) in [4]; above 16 µg/mL in data set [5].
With `CC(C)(O/N=C(\C(=O)N[C@@H]1C(=O)N2C(C(=O)[O-])=C(C[N+]3(CCNC(=O)c4ccc(O)c(O)c4Cl)CCCC3)CS[C@H]12)c1csc(N)n1)C(=O)O` [CEFIDEROCOL], the MIC in [6] was 0.25 µg/mL (≈ 0.332 µM); in data set [7], 4 µg/mL (≈ 5.32 µM); in [8] it was 4 µg/mL (≈ 5.32 µM); in data set [9], 2 µg/mL (≈ 2.66 µM); in data set [10], 32 µg/mL (≈ 42.5 µM); in data set [11], above 64 µg/mL. Moreover, the MIC in data set [12] came to 2 µg/mL (≈ 2.66 µM); in data set [13] it was 2 µg/mL (≈ 2.66 µM); in data set [14], 1 µg/mL (≈ 1.33 µM); in [15] it was 4 µg/mL (≈ 5.32 µM).
Regarding `CCC(CN)=C1CN(c2nc(Sc3cnc(C)nc3)nc3[nH]c4c(NC)cc(F)cc4c23)C1`, the MIC is below 0.008 µg/mL in data set [16]; 0.008 µg/mL (≈ 0.0172 µM) in data set [1]; below 0.008 µg/mL in [2]; 1 µg/mL (≈ 2.15 µM) in [3]; 0.5 µg/mL (≈ 1.08 µM) in data set [4]; above 16 µg/mL in data set [5].
In the case of `CCC(CN)=C1CN(c2nc(NS(C)(=O)=O)nc3[nH]c4c(NC)cc(F)cc4c23)C1`, the minimum inhibitory concentration (MIC) in data set [1], in data set [2], in data set [3], in [4] and in [5] was above 16 µg/mL in each case.
As for `CNc1cc(F)cc2c1[nH]c1nc(Oc3cnc(C)nc3)nc(N3CC(=C(C)CO)C3)c12`, the MIC in data set [1] was below 0.03 µg/mL; in data set [2], below 0.03 µg/mL; in data set [3], above 64 µg/mL; in data set [4] it was 0.25 µg/mL (≈ 0.574 µM); in data set [5] it was above 64 µg/mL.
Take `CNc1cc(F)cc2c1[nH]c1nc(Oc3cnc(C)nc3)nc(N3CC/C(=C(\F)CN)C3)c12`: the MIC in data set [16] was 0.008 µg/mL (≈ 0.0177 µM); in [1], below 0.008 µg/mL; in data set [2] it was below 0.008 µg/mL; in data set [3], 0.015 µg/mL (≈ 0.0332 µM); in data set [4], below 0.06 µg/mL; in data set [5], 2 µg/mL (≈ 4.42 µM). In addition, the inhibition at 2 min, 40 µM in data set [17] was found to be 41.6%. Besides, the pIC50 in data set [18] is below 4.40.
As for `[2H]C([2H])([2H])Nc1cc(F)cc2c1[nH]c1nc(Oc3cnc(C(C)O)nc3)nc(N3CC(=C(CC)CN)C3)c12` (centres undefined), the MIC is 4 µg/mL (≈ 8.31 µM) in data set [6]; 2 µg/mL (≈ 4.15 µM) in data set [7]; 1 µg/mL (≈ 2.08 µM) in [8]; 4 µg/mL (≈ 8.31 µM) in [9]; 8 µg/mL (≈ 16.6 µM) in data set [10]; 8 µg/mL (≈ 16.6 µM) in data set [11]. Further, the MIC in data set [12] was 2 µg/mL (≈ 4.15 µM); in data set [13] it was 2 µg/mL (≈ 4.15 µM); in data set [14], 16 µg/mL (≈ 33.2 µM); in data set [15], 8 µg/mL (≈ 16.6 µM).
Regarding `CCC(CO)=C1CN(c2nc(Oc3cnc4ccnn4c3)nc3[nH]c4c(NC)cc(F)cc4c23)C1`, the minimum inhibitory concentration (MIC) in [3] and in data set [4] was 0.25 µg/mL (≈ 0.527 µM) throughout.
`CNc1cc(F)cc2c1[nH]c1nc(Oc3cnc(C)nc3)nc(N3CCC(=C(F)CN)CC3)c12`: the MIC is 0.015 µg/mL (≈ 0.0322 µM) in data set [16]; 0.015 µg/mL (≈ 0.0322 µM) in [1]; below 0.008 µg/mL in [2]; 0.5 µg/mL (≈ 1.07 µM) in data set [3]; 0.06 µg/mL (≈ 0.129 µM) in data set [4]; above 8 µg/mL in [5]. For the same compound, in data set [17], the inhibition at 2 min, 40 µM amounted to 70.4%. In addition, the pIC50 in data set [18] is 4.74.
For `CCC(CN)=C1CN(c2nc(S(C)(=O)=O)nc3[nH]c4c(NC)cc(F)cc4c23)C1`, the MIC in data set [1], in data set [2], in [3], in data set [4] and in data set [5] was above 16 µg/mL in each case.
In the case of `C[C@@H](O)[C@H]1C(=O)N2C(C(=O)O)=C(S[C@@H]3CN[C@H](C(=O)N(C)C)C3)[C@H](C)[C@H]12` [MEROPENEM], the MIC in data set [6] was 0.25 µg/mL (≈ 0.652 µM); in [7], 4 µg/mL (≈ 10.4 µM); in data set [8], 0.06 µg/mL (≈ 0.156 µM); in [9], at least 64 µg/mL; in data set [10] it was 16 µg/mL (≈ 41.7 µM); in data set [11], 16 µg/mL (≈ 41.7 µM). The MIC is above 32 µg/mL in data set [12], above 32 µg/mL in [13], 8 µg/mL (≈ 20.9 µM) in data set [14] and 1 µg/mL (≈ 2.61 µM) in [15].

What is called MIC is the smallest concentration in the dilution series that meets the test's criterion for growth inhibition. For orientation: inhibition means how much of the control response was suppressed. For orientation: pIC50 means the IC50 on a negative log10 scale, so that one unit is a factor of ten.
